Source: ChEMBL document CHEMBL2384906, “Biological activity, design, synthesis and structure activity relationship of some novel derivatives of curcumin containing sulfonamides” (Eur J Med Chem, 2013)
≈ marks a conversion by molar mass, not a printed value. Calls of active or inactive are those of the source. The calls are words filed in the database; no cut-off is given here.

Assays:
Mus musculus = test: Antiinflammatory activity in mouse assessed as inhibition of carrageenan-induced increase in paw volume at 200 mg/kg administered 1 hr prior to carrageenan challenge measured after 3 hrs relative to control; type: functional
Method in brief: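 Mice were fasted 2 h and placed in groups of five. Controls received saline i.p. Phenylbutazone was given at 100 mg/kg i.p., curcumin at 200 mg/kg i.p., and derivatives at 200 mg/kg. After 1 h, 0.1 mL of 1% carrageenan in saline was injected subplantar into the right hind paw. Paw volume was followed by plethysmometer for 3 h, and % inhibition was calculated as (Vc − Vt)/Vc × 100.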

HCT-116 = test: Cytotoxicity against human HCT116 cells after 24 hrs by MTT assay; type: functional, cell-based
Method in brief: (§1)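 The MTT assay seeded 5 × 10⁴ cells per well and grew them 24 h in RPMI 1640 with compound at 2.5–200 µM. Medium without cells was the blank and adriamycin the positive control. MTT was added for 4 h at 37 °C, formazan was solubilised, and absorbance was read at 570 nm. IC50 is the concentration that cuts viability 50% against untreated cells.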

QG-56 = test: Cytotoxicity against human QG56 cells after 24 hrs by MTT assay; type: functional, cell-based; method in brief: as §1
HeLa = test: Cytotoxicity against human HeLa cells after 24 hrs by MTT assay; type: functional, cell-based; method in brief: as §1
HepG2 = test: Cytotoxicity against human HepG2 cells after 24 hrs by MTT assay; type: functional, cell-based; method in brief: as §1
Trichoderma viride [1] = test: Antifungal activity against Trichoderma viride MTCC 1107 after 48 hrs; type: functional; settings: MTCC 1107, 48 h
Trichoderma viride [2] = test: Antifungal activity against Trichoderma viride MTCC 1107 assessed as zone of inhibition at 20 uM after 48 hrs by disc diffusion method; type: functional; settings: MTCC 1107, 48 h, read-out: IZ
Method in brief: (§2)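 Spores from 4-day potato dextrose agar cultures, suspended in sterile water at 1.5 × 10⁵ CFU/mL. 0.2 mL was spread on potato dextrose agar. 5 mm filter-paper discs soaked with test compound were laid on the lawn. Incubation was 48 h at 28 °C, then the inhibition zone was measured in mm. Fluconazole was the positive control and acetone the negative control.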

Trichoderma viride [3] = test: Antifungal activity against Trichoderma viride MTCC 1107 assessed as zone of inhibition at 40 uM after 48 hrs by disc diffusion method; type: functional; settings: MTCC 1107, 48 h, read-out: IZ; method in brief: as §2
Trichoderma viride [4] = test: Antifungal activity against Trichoderma viride MTCC 1107 assessed as zone of inhibition at 80 uM after 48 hrs by disc diffusion method; type: functional; settings: MTCC 1107, 48 h, read-out: IZ; method in brief: as §2
Curvularia lunata [5] = test: Antifungal activity against Curvularia lunata MTCC 581 after 48 hrs; type: functional; settings: MTCC 581, 48 h
Curvularia lunata [6] = test: Antifungal activity against Curvularia lunata MTCC 581 assessed as zone of inhibition at 20 uM after 48 hrs by disc diffusion method; type: functional; settings: MTCC 581, 48 h, read-out: IZ; method in brief: as §2
Curvularia lunata [7] = test: Antifungal activity against Curvularia lunata MTCC 581 assessed as zone of inhibition at 40 uM after 48 hrs by disc diffusion method; type: functional; settings: MTCC 581, 48 h, read-out: IZ; method in brief: as §2
Aspergillus flavus [8] = test: Antifungal activity against Aspergillus flavus MTCC 1021 after 48 hrs; type: functional; settings: MTCC 1021, 48 h
Curvularia lunata [9] = test: Antifungal activity against Curvularia lunata MTCC 581 assessed as zone of inhibition at 80 uM after 48 hrs by disc diffusion method; type: functional; settings: MTCC 581, 48 h, read-out: IZ; method in brief: as §2
Aspergillus flavus [10] = test: Antifungal activity against Aspergillus flavus MTCC 1021 assessed as zone of inhibition at 20 uM after 48 hrs by disc diffusion method; type: functional; method in brief: as §2
Aspergillus flavus [11] = test: Antifungal activity against Aspergillus flavus MTCC 1021 assessed as zone of inhibition at 40 uM after 48 hrs by disc diffusion method; type: functional; settings: MTCC 1021, 48 h, read-out: IZ; method in brief: as §2
Aspergillus flavus [12] = test: Antifungal activity against Aspergillus flavus MTCC 1021 assessed as zone of inhibition at 80 uM after 48 hrs by disc diffusion method; type: functional; settings: MTCC 1021, 48 h, read-out: IZ; method in brief: as §2
Aspergillus niger [13] = test: Antifungal activity against Aspergillus niger MTCC 1108 after 48 hrs; type: functional; settings: MTCC 1108, 48 h
Aspergillus niger [14] = test: Antifungal activity against Aspergillus niger MTCC 1108 assessed as zone of inhibition at 20 uM after 48 hrs by disc diffusion method; type: functional; method in brief: as §2
Aspergillus niger [15] = test: Antifungal activity against Aspergillus niger MTCC 1108 assessed as zone of inhibition at 40 uM after 48 hrs by disc diffusion method; type: functional; method in brief: as §2
Aspergillus niger [16] = test: Antifungal activity against Aspergillus niger MTCC 1108 assessed as zone of inhibition at 80 uM after 48 hrs by disc diffusion method; type: functional; settings: MTCC 1108, 48 h, read-out: IZ; method in brief: as §2
Escherichia coli [17] = test: Antimicrobial activity against Escherichia coli ATCC 35218 after 24 hrs by broth micro serial dilution method; type: functional; settings: ATCC 35218, 24 h
Method in brief: (§3)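 This was broth microdilution in autoclaved Mueller-Hinton broth. 150 µL of compound per well was serially diluted […], and 50 µL of test organism was added. Plates were incubated 24 h at 37 °C and optical density was read.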

Escherichia coli [18] = test: Antimicrobial activity against Escherichia coli ATCC 35218 assessed as diameter of inhibition zone at 20 uM after 24 hrs by Kirby -Baur disc diffusion method; type: functional
Method in brief: (§4)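 Kirby-Bauer disc diffusion was used. Acetone stocks (160 µM) were serially doubled down to 80, 40 and 20 µM. 4 µL of each went onto 5 mm sterile paper discs, which were dried 30 min at 50 °C. Inoculum was 1.5 × 10⁸ CFU/mL diluted to 3 × 10² CFU/mL, and 50 µL was spread on Mueller-Hinton agar. After 24 h at 37 °C the inhibition-zone diameter was measured. Ciprofloxacin served as positive control.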

Escherichia coli [19] = test: Antimicrobial activity against Escherichia coli ATCC 35218 assessed as diameter of inhibition zone at 40 uM after 24 hrs by Kirby -Baur disc diffusion method; type: functional; method in brief: as §4
Escherichia coli [20] = test: Antimicrobial activity against Escherichia coli ATCC 35218 assessed as diameter of inhibition zone at 80 uM after 24 hrs by Kirby -Baur disc diffusion method; type: functional; settings: ATCC 35218, 24 h, read-out: DIZ; method in brief: as §4
Pseudomonas aeruginosa [21] = test: Antimicrobial activity against Pseudomonas aeruginosa ATCC 15499 after 24 hrs by broth micro serial dilution method; type: functional; settings: ATCC 15499, 24 h; method in brief: as §3
Pseudomonas aeruginosa [22] = test: Antimicrobial activity against Pseudomonas aeruginosa ATCC 15499 assessed as diameter of inhibition zone at 20 uM after 24 hrs by Kirby -Baur disc diffusion method; type: functional; method in brief: as §4
Pseudomonas aeruginosa [23] = test: Antimicrobial activity against Pseudomonas aeruginosa ATCC 15499 assessed as diameter of inhibition zone at 40 uM after 24 hrs by Kirby -Baur disc diffusion method; type: functional; settings: ATCC 15499, 24 h, read-out: DIZ; method in brief: as §4
Pseudomonas aeruginosa [24] = test: Antimicrobial activity against Pseudomonas aeruginosa ATCC 15499 assessed as diameter of inhibition zone at 80 uM after 24 hrs by Kirby -Baur disc diffusion method; type: functional; settings: ATCC 15499, 24 h, read-out: DIZ; method in brief: as §4
Salmonella typhi [25] = test: Antimicrobial activity against Salmonella typhi ATCC 23564 after 24 hrs by broth micro serial dilution method; type: functional, Salmonella enterica subsp. enterica serovar Typhi; settings: Salmonella enterica, ATCC 23564, 24 h
Salmonella typhi [26] = test: Antimicrobial activity against Salmonella typhi ATCC 23564 assessed as diameter of inhibition zone at 20 uM after 24 hrs by Kirby -Baur disc diffusion method; type: functional; settings: Salmonella enterica subsp. enterica serovar Typhi
Salmonella typhi [27] = test: Antimicrobial activity against Salmonella typhi ATCC 23564 assessed as diameter of inhibition zone at 40 uM after 24 hrs by Kirby -Baur disc diffusion method; type: functional; settings: Salmonella enterica subsp. enterica serovar Typhi
Salmonella typhi [28] = test: Antimicrobial activity against Salmonella typhi ATCC 23564 assessed as diameter of inhibition zone at 80 uM after 24 hrs by Kirby -Baur disc diffusion method; type: functional, Salmonella enterica subsp. enterica serovar Typhi; settings: Salmonella enterica, ATCC 23564, 24 h; read-out: DIZ
Bacillus cereus [29] = test: Antimicrobial activity against Bacillus cereus MTCC 7350 after 24 hrs by broth micro serial dilution method; type: functional; settings: MTCC 7350, 24 h; method in brief: as §3
Bacillus cereus [30] = test: Antimicrobial activity against Bacillus cereus MTCC 7350 assessed as diameter of inhibition zone at 20 uM after 24 hrs by Kirby -Baur disc diffusion method; type: functional; method in brief: as §4
Bacillus cereus [31] = test: Antimicrobial activity against Bacillus cereus MTCC 7350 assessed as diameter of inhibition zone at 40 uM after 24 hrs by Kirby -Baur disc diffusion method; type: functional; method in brief: as §4
Bacillus cereus [32] = test: Antimicrobial activity against Bacillus cereus MTCC 7350 assessed as diameter of inhibition zone at 80 uM after 24 hrs by Kirby -Baur disc diffusion method; type: functional; settings: MTCC 7350, 24 h, read-out: DIZ; method in brief: as §4
Staphylococcus aureus [33] = test: Antimicrobial activity against Staphylococcus aureus ATCC 11632 after 24 hrs by broth micro serial dilution method; type: functional; settings: ATCC 11632, 24 h; method in brief: as §3
Staphylococcus aureus [34] = test: Antimicrobial activity against Staphylococcus aureus ATCC 11632 assessed as diameter of inhibition zone at 20 uM after 24 hrs by Kirby -Baur disc diffusion method; type: functional; method in brief: as §4
Staphylococcus aureus [35] = test: Antimicrobial activity against Staphylococcus aureus ATCC 11632 assessed as diameter of inhibition zone at 40 uM after 24 hrs by Kirby -Baur disc diffusion method; type: functional; method in brief: as §4
Staphylococcus aureus [36] = test: Antimicrobial activity against Staphylococcus aureus ATCC 11632 assessed as diameter of inhibition zone at 80 uM after 24 hrs by Kirby -Baur disc diffusion method; type: functional; settings: ATCC 11632, 24 h, read-out: DIZ; method in brief: as §4

COc1cc(/C=C/C(=O)C(/N=N/c2ccc(S(=O)(=O)Nc3cc(C)on3)cc2)=C(O)/C=C/c2ccc(O)c(OC)c2)ccc1O
inhibition in vivo at 200 mg/kg (Mus musculus): 14.5%
IC50 (HCT-116): Not Active
IC50 (QG-56): Not Active
IC50 (HeLa): > 100 µM
IC50 (HepG2): Not Active
MIC (Trichoderma viride [1]): 80 µM (≈ 50.6 µg/mL)
zone of inhibition at 20 µM (Trichoderma viride [2]): 9 mm
zone of inhibition at 40 µM (Trichoderma viride [3]): 11 mm
zone of inhibition at 80 µM (Trichoderma viride [4]): 13 mm
MIC (Curvularia lunata [5]): 80 µM (≈ 50.6 µg/mL)
zone of inhibition at 20 µM (Curvularia lunata [6]): 9 mm
zone of inhibition at 40 µM (Curvularia lunata [7]): 11 mm
MIC (Aspergillus flavus [8]): 80 µM (≈ 50.6 µg/mL)
zone of inhibition at 80 µM (Curvularia lunata [9]): 13 mm
inhibition zone (IZ) (Aspergillus flavus [10]): inactive
zone of inhibition at 40 µM (Aspergillus flavus [11]): 9 mm
zone of inhibition at 80 µM (Aspergillus flavus [12]): 10 mm
MIC (Aspergillus niger [13]): > 80 µM
inhibition zone (IZ) (Aspergillus niger [14]): inactive
inhibition zone (IZ) (Aspergillus niger [15]): inactive
zone of inhibition at 80 µM (Aspergillus niger [16]): 12 mm
MIC (Escherichia coli [17]): > 80 µM
diameter of the inhibition zone (DIZ) (Escherichia coli [18]): inactive
diameter of the inhibition zone (DIZ) (Escherichia coli [19]): inactive
zone of inhibition at 80 µM (Escherichia coli [20]): 11 mm
MIC (Pseudomonas aeruginosa [21]): > 80 µM
diameter of the inhibition zone (DIZ) (Pseudomonas aeruginosa [22]): inactive
zone of inhibition at 40 µM (Pseudomonas aeruginosa [23]): 9 mm
zone of inhibition at 80 µM (Pseudomonas aeruginosa [24]): 9 mm
MIC (Salmonella typhi [25]): > 80 µM
diameter of the inhibition zone (DIZ) (Salmonella typhi [26]): inactive
diameter of the inhibition zone (DIZ) (Salmonella typhi [27]): inactive
zone of inhibition at 80 µM (Salmonella typhi [28]): 9 mm
MIC (Bacillus cereus [29]): > 80 µM
diameter of the inhibition zone (DIZ) (Bacillus cereus [30]): inactive
diameter of the inhibition zone (DIZ) (Bacillus cereus [31]): inactive
zone of inhibition at 80 µM (Bacillus cereus [32]): 9 mm
MIC (Staphylococcus aureus [33]): > 80 µM
diameter of the inhibition zone (DIZ) (Staphylococcus aureus [34]): inactive
diameter of the inhibition zone (DIZ) (Staphylococcus aureus [35]): inactive
zone of inhibition at 80 µM (Staphylococcus aureus [36]): 9 mm
